NF-kB expr up = compounds increasing NF-kB expression in human neuronal cells. NF-kB reporter expression; hits give high values. fold change at 12.5 µM. 190,000 tested, 1.6% active; in the data active = fold change above about 3.3
APP 5'UTR act = activates APP 5'UTR luciferase reporter; SH-SY5Y APP 5'UTR luciferase reporter, luminescence; zero percent = DMSO vehicle wells; activation, % at 2 µM; 190,000 tested, 1% active;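 active = activation above a set limit, based on mean plus 3 SD of controls, cut at about 140% in these data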
STAT1 activator = STAT1 signaling activation | NIH 3T3 STAT1-luciferase reporter, IFN-gamma, luminescence; 100% = IFN-gamma alone, no compound | activation (% of control), % at 5.5 µM | 200,000 tested, 2.6% active | AID 932;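 active = activation above the screen-wide mean activation plus 3 SD, cut at about 130% in these data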
Wee1 stabilizer = inhibitors of human Wee1 degradation; P30291; HeLa Luc-Wee1K328M stability, luciferase luminescence; 100% = proteasome inhibitor MG132 effect; reporter increase, % at 5 µM; 220,000 tested, 1.2% active;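 active = activation above the mean of all tested compounds plus 3 SD, set per screening run, cut at about 8.8% in these data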;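 also: cells exposed to compound for 20 h before luminescence read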
p97 inhibitor = human p97 ATPase inhibition | P55072 | AID 1481 | 220,000 tested, 0.42% active | inhibition, % at 8 µM | recombinant p97 ATPase, Kinase-Glo ATP luminescence, 3 h; in the data active = inhibition above about 15%
Target sequence (P55072 whole entry, looked up): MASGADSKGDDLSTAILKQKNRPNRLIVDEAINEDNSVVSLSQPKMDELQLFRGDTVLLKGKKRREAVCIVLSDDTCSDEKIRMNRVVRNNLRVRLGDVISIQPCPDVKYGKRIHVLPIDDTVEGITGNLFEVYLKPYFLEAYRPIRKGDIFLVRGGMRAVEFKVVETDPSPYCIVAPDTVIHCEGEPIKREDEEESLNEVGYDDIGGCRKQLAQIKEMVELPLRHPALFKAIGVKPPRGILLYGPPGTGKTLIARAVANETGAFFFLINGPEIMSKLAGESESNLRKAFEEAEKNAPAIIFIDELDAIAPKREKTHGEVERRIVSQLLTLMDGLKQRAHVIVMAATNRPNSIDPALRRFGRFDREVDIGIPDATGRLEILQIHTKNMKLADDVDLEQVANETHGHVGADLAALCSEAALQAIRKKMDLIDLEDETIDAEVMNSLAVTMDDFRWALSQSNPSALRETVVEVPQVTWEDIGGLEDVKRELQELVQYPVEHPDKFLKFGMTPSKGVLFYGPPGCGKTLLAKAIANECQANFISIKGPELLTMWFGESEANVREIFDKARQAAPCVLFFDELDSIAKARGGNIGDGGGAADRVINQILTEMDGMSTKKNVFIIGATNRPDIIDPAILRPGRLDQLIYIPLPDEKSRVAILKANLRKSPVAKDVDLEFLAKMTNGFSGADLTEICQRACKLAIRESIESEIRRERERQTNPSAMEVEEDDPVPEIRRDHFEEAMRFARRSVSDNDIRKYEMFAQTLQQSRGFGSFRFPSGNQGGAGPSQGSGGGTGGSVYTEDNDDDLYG
Mdm2 ligase inh = Mdm2 E3 ligase (human) inhibition; signal enhancement, % at 5 µM; 210,000 tested, 0.11% active; cell-based MDM2 ubiquitination luciferase reporter, 2 h; 0 = plate control, 100 = twice control, blank-subtracted;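 active = signal enhancement of 30% or more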;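 also: luminescence tracks abundance of the self-degrading MDM2-luciferase fusion protein; higher signal means inhibition of MDM2 E3 ligase activity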
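Assay system: stable mammalian line carrying autodegrading MDM2–luciferase fusion reporter; amount: 2000 cells seeded into each well; buffer or medium: DMEM; benchmarks: plate control and blank wells; signal: luciferase luminescence; timing: 2 h compound exposure at 37 °C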
Hits are given with their value; . = inactive; / = no result shown. Only some compounds are listed: those with a hit (about 4.6% of all), similar ones and a draw of the others.

SMILES | NF-kB expr up | APP 5'UTR act | STAT1 activator | Wee1 stabilizer | p97 inhibitor | Mdm2 ligase inh
N/C(=N\OC(=O)Cc1ccccc1)c1ccc(Br)cc1 | . | . | . | . | . | .
Cc1ccc(N(CC(=O)Nc2ccc3c(c2)OCCO3)S(C)(=O)=O)cc1 | . | . | . | . | . | .
CSc1nsc(/C=C/Nc2ccc(F)cc2)c1C#N | . | . | . | . | . | 35
O=C(NCCCCNC(=O)C1CCCC1)C1CCCC1 | . | . | . | . | . | .
Cc1c(/C=C/C(=O)c2ccc(O)cc2)cnn1C | . | . | . | . | . | .
COC(=O)c1sc(C(C)(C)C)cc1CSc1ccccc1 | / | / | / | . | . | .
CC(C)(C)C(=O)NC(=S)NCCc1ccccc1 | . | . | . | . | . | .
COc1ccc(-c2ncccc2OC(=O)C23CC4CC(CC(C4)C2)C3)cc1 | . | . | . | . | . | .
COc1cc(NC(=O)CSCC(=O)Nc2cc(OC)cc(OC)c2)cc(OC)c1 | / | / | / | . | . | /
CCOCCCNc1ccc(-c2ccccc2)nn1 | . | . | 140 | . | . | .
COc1ccc(/C=N/Nc2nc3ccccc3s2)cc1O | 4.62 | 136.1 | . | . | . | /
CCNC(=S)Nc1ccc(-c2nc3ccccc3[nH]2)cc1 | . | . | 131.6 | . | . | .
Cc1nn(-c2ccccc2)c(Cl)c1/C=N/Nc1ccc(Cl)c(C(=O)O)c1 | 10 | . | . | . | . | .
c1cnc(SCCOc2ccc3c(c2)CCC3)nc1 | 7.2 | / | 150 | . | . | .
O=C1CCCCC1C(Nc1ccc(Cl)cc1)c1ccccc1 (stereo not drawn) | . | . | . | 9.5 | . | .
Cc1ccc2nc(NC(=S)NC(=O)c3ccco3)sc2c1 | . | 163 | . | . | . | .
Cc1ccc(NC2Sc3ccccc3NC2=O)cc1 (stereo not drawn) | . | . | . | . | . | .
Cc1cc(C(=O)Cn2nc(C(=O)O)c3ccccc3c2=O)c(C)n1CCc1ccc(Cl)cc1 | . | . | . | . | . | .
Cc1ccc2c(c1)sc1nc(=O)n(-c3ccccc3)c(=O)n12 | / | / | / | 9.0 | . | .
COc1ccccc1C(=O)N/N=C/c1ccc(Cl)s1 | . | . | . | . | . | .
O=C(Nc1nc2ccccc2[nH]1)c1ccc(Br)o1 | 3.6 | . | 144 | . | . | .
Cc1ccnc(NC(=O)/C=C/c2cccs2)c1 | . | 191 | 137 | . | . | .
CCOc1ccccc1C1C2=C(COC2=O)Nc2cc3c(cc21)OCO3 (stereo not drawn) | 3.3 | . | . | . | . | .
COc1cc(C(=O)NCCCNc2nc3cc(C)c(C)cc3cc2C#N)cc(OC)c1OC | . | . | . | . | . | .
CC(C)COC(=O)Nc1nnc(Cc2ccccc2)s1 | . | . | 133 | . | . | .
SMILES | NF-kB expr up | APP 5'UTR act | STAT1 activator | Wee1 stabilizer | p97 inhibitor | Mdm2 ligase inh
CCCOc1ccc(S(=O)(=O)NCc2ccc(OC)cc2)cc1 | . | . | . | 22 | . | .
O=c1oc2ccccc2cc1-c1nc2c(s1)CCc1ccccc1-2 | . | / | . | . | . | .
Cc1cc(C)c2cc(C#N)c(SCC(=O)NCC3CCCO3)nc2c1 (stereo not drawn) | . | . | . | . | . | .
COc1ccc(C(=O)O)cc1S(=O)(=O)NCCc1ccccn1 | / | / | / | . | . | /
CC(C)(C)c1ccc(C(=O)CS(=O)(=O)c2ccccc2)cc1 | . | 139.9 | . | . | . | .
Nc1ncnc2c1ncn2CCN1CCCCC1 | . | . | . | . | . | .
COc1cccc(-c2nc(=S)c3c(o2)CCCC3)c1 | . | 170 | 144 | . | . | .
CCOC(=O)C1CCN(C(=S)NC2CC3C=CC2C3)CC1 (stereo not drawn) | / | / | / | . | . | .
Cc1ccc(NC(=O)COC(=O)Cc2csc(-c3ccc(Cl)cc3)n2)cc1C | . | . | . | 14.5 | . | .
CC1CCCCC1NC(=O)CCCn1c(=S)[nH]c2ccccc2c1=O (stereo not drawn) | . | . | . | . | . | .
O=C(Nc1nccs1)C1Cc2ccccc2CN1S(=O)(=O)c1ccc(F)cc1 (stereo not drawn) | . | 155 | . | . | . | .
Cc1cc(NC(=O)c2cc(-c3cccs3)on2)no1 | . | . | . | . | . | .
COc1cc(NC(=O)C(C)C)ccc1NC(=O)c1ccco1 | . | . | 134 | . | . | .
O=c1[nH]c(SCc2ccccc2)nc2c1cnn2-c1ccc(F)cc1 | . | . | . | . | . | .
Nc1ccc2nc(SCc3cccc(F)c3)sc2c1 | 6.1 | . | . | . | . | .
COc1cc(-n2nnnc2SC)c(OC)cc1Cl | 3.58 | . | . | . | . | .
COc1ccc(S(=O)(=O)N2CC(O)C[C@H]2C(=O)OCC(=O)N2CCCCCC2)cc1 (stereo partly drawn) | . | . | 139.0 | . | . | .
COc1cc(C(=O)NCCOc2cccc(C)c2)c(Br)c(OC)c1OC | . | . | . | . | . | .
c1ccc(-c2noc(-c3cccnc3)n2)nc1 | . | . | 129 | . | . | .
NC(=O)c1nnsc1Sc1c(C(N)=O)nnn1-c1cccc(N)c1 | . | . | . | . | . | .
O=C(COc1ccc(Cl)cc1Cl)Nc1ccc(Cl)cn1 | 4.5 | 180.8 | 141.7 | . | . | .
Cn1[nH]c(C(F)(F)F)c(C=Nc2ccc(Cl)cc2)c1=O | . | 182 | . | . | . | .
Cc1ccc(-c2nc3ccsc3c(=O)[nH]2)cc1 | . | 198.5 | . | . | . | .
CCCCOc1ccc(-c2cc(C(F)(F)F)c(C#N)c(SCC(=O)O)n2)cc1 | . | . | . | . | . | .
Cc1csc(NC(=O)c2cc3c(s2)CCC3)n1 | 9.8 | . | . | . | . | .
SMILES | NF-kB expr up | APP 5'UTR act | STAT1 activator | Wee1 stabilizer | p97 inhibitor | Mdm2 ligase inh
O=C(CCC1CCCN(C(=O)c2ccsc2)C1)N1CCN(c2ccccn2)CC1 (stereo not drawn) | / | / | / | . | . | .
O=[N+]([O-])c1ccc(/C=N/NC(=S)Nc2ccccc2F)o1 | . | . | . | . | . | .
O=C(/C=C\Nc1ccc2c(c1)OCO2)c1ccc2c(c1)OCO2 | 8 | 197 | . | . | . | .
Cc1csc2ncnc(N3CCN(C(=O)Nc4ccc(OC(F)(F)F)cc4)CC3)c12 | / | / | / | . | . | .
Cc1ccccc1OCc1nc2c3cnn(C)c3ncn2n1 | . | . | 141.0 | . | . | .
O=C1CCCC/C1=C/Nc1ccc2c(c1)OCO2 | . | . | 141 | . | . | .
N/C(=N/OC(=O)c1ccc(Cl)cc1)c1ncc([N+](=O)[O-])s1 | / | / | / | . | . | .
Cc1nc(NC(=O)c2ccc(Br)s2)sc1C(=O)N(C)C | . | . | 138 | 11 | . | .
O=C(NC1CCC(O)CC1)c1ccc(-c2ccc([N+](=O)[O-])cc2)o1 (stereo not drawn) | / | / | / | . | . | /
CC(=O)c1ccc(N2C(=O)C3C(C2=O)C(C(=O)c2ccc(Cl)cc2)N2CCCC32)cc1 (stereo not drawn) | . | . | . | 11 | . | .
CC(C)(C)NC(=O)NC(=O)CSc1cccc(C(F)(F)F)c1 | . | . | . | . | . | .
COc1ccc(-n2nc3cc(C)c(N)c(Br)c3n2)cc1 | 6.3 | 185 | 168 | . | . | .
COc1ccc(CC(=O)Nc2ccc(-c3ccc4nnc(C)n4n3)cc2)cc1OC | . | . | . | . | . | .
Cc1nnsc1C(=O)NNc1c(Cl)cccc1Cl | / | / | / | 9.0 | . | .
C/C(CC(=O)Nc1ccc(N(C)C)cc1)=N\NC(=O)c1ccccn1 | . | . | 139.6 | . | . | .
